FXIIa inh 1536 = human FXIIa protease inhibitors, primary screen, biochemical, 1536-well. AID 800, 2007. 0.3% of 220,000 active. purified FXIIa, Boc-QGR-AMC fluorogenic substrate, 2 h. inhibition, % at 5 µM; in the data active = inhibition above about 40%;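 note: 0% = enzyme with no compound and 100% = blank without enzyme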
FXIa inh = human FXIa protease inhibitors, primary screen, biochemical, 1536-well; purified FXIa, Boc-Glu-Ala-Arg-AMC fluorogenic substrate; 0.14% of 220,000 active; inhibition, % at 5 µM; AID 798, 2007;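 active = inhibition of at least 40%; inactive = inhibition below 40%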;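 note: fluorescence of freed AMC excited at 355 nm; 0% = enzyme without compound and 100% = no enzyme blank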
Target sequence (P03951 19-387 limits assumed): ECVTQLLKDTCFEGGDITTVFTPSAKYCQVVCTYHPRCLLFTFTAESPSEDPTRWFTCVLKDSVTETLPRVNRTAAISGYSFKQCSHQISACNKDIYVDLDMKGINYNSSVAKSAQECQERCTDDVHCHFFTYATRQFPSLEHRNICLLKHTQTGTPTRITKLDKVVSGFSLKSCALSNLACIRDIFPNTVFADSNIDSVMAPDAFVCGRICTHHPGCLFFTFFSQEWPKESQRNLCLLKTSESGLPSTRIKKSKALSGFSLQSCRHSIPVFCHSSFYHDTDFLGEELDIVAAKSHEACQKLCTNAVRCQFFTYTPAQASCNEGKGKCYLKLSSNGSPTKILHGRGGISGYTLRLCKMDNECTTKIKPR
Target sequence (P03951 388-625 limits assumed): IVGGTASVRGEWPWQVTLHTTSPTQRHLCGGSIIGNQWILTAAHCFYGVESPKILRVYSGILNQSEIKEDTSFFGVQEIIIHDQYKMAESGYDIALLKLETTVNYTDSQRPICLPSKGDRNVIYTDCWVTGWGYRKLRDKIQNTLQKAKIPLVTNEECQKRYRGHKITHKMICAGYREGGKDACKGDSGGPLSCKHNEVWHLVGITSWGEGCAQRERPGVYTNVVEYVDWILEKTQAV
Platelet DG rel = inhibitors of platelet dense granule secretion, primary screen, cell-based, MLPCN, human platelets. inhibition, %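 (compounds screened at 7.5 µM in platelet-rich plasma)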. AID 1663, 2009. human platelet-rich plasma, SFLLRN dense granule ATP release, luminescence. 0.22% of 300,000 active;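 active = mean replicate score, as percent of positive control, at or above 50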
thrombin 1536 = human alpha-thrombin inhibitors, primary screen, counter-screen for coagulation protease inhibitor project, biochemical, 1536-well, fluorogenic AMC substrate; Prothrombin (Homo sapiens), P00734; Boc-VPR-AMC fluorogenic substrate cleavage; inhibition, % at 5 µM; 0.26% of 220,000 active;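 active = inhibition at or above 40%; inactive = inhibition below 40%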;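 note: 0% = enzyme with no compound and 100% = wells without enzyme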
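System – human alpha-thrombin protein · Reagent – Boc-VPR-AMC substrate, 15 µM final · Compound – 5 µM single dose in 0.2% DMSO · Schedule – reaction at room temperature · Technique – AMC fluorescence at 355 nm excitation and 460 nm emission · Read-out basis – % inhibition relative to enzyme controls and enzyme-free blanks · Control set – no-compound enzyme wells and no-enzyme blanks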
hK5 inh = human KLK5 protease inhibitors, primary screen, biochemical, 1536-well. AID 873, 2007. recombinant hK5, fluorogenic AMC substrate cleavage. inhibition, % at 5 µM. 0.59% of 210,000 active. Kallikrein-5 (Homo sapiens), Q9Y337;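 active = inhibition of 40% or more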;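 note: 0% = enzyme controls without compound and 100% = no-enzyme blanks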
Wee1 stabilizer = Wee1 degradation inhibitors, primary screen, cell-based, HeLa, Wee1K328M-luciferase, luminescence; Wee1-like protein kinase (Homo sapiens), P30291; AID 1321, 2008; HeLa Luc-Wee1K328M stability; 100% = proteasome inhibitor MG132 effect; 1.2% of 220,000 active; reporter increase, % at 5 µM;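 active = activation above the mean of all tested compounds plus 3 SD, set per screening run, cut at about 8.8% in these data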;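 note: cells exposed to compound for 20 h before luminescence read; 0% = DMSO alone and 100% = MG132 at 30 µM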
Numbers without * were called inactive. Most compounds without a hit are left out; they make up all but 1.8% or so of the library.

Results for COCCCNC(=O)CSc1nc2ccccc2c(=O)n1CCCN1CCCCC1 ?
Platelet DG rel: 1.7

What do the screens show for `Cc1[nH]c2ccccc2c1C(=O)CSC(=S)N(C)C`?
FXIIa inh 1536: 5.4; FXIa inh: -1.2; Platelet DG rel: 15.3; thrombin 1536: -2.2; hK5 inh: -16.5; Wee1 stabilizer: 9.1*

Results for Cc1ccn(CC(=O)NC2CCCN(Cc3ccc(CC(C)C)cc3)C2)n1 (stereo not drawn) ?
Platelet DG rel: -2.6

Results for Cc1ccc(NC(=O)Cc2ncc(C(F)(F)F)cc2Cl)cc1Cl ?
FXIIa inh 1536: 8.5; FXIa inh: -2.3; Platelet DG rel: -5.0; thrombin 1536: 0.8; hK5 inh: 57.4*; Wee1 stabilizer: 4.5

What do the screens show for `CC(C)CCN1C(=O)c2ccc(C(=O)NCC3CCCO3)cc2C1=O` (stereo not drawn)?
FXIIa inh 1536: 27.5; FXIa inh: 20.5; Platelet DG rel: -13.8; thrombin 1536: -1.8; hK5 inh: -0.6; Wee1 stabilizer: 9.6*

Results for COc1cc2c(cc1OC)-c1cc(Nc3ccc4c(c3)OCCO4)nc(=O)n1CC2 ?
FXIIa inh 1536: 23.4; FXIa inh: 2.3; Platelet DG rel: 50.7*; thrombin 1536: 10.7; hK5 inh: -14.3; Wee1 stabilizer: -1.6

Results for Cc1cccc(N2N=C(C(=O)N3CC(=O)Nc4ccccc43)CCC2=O)c1 ?
FXIIa inh 1536: 43.8*; FXIa inh: 33.3; Platelet DG rel: -2.6; thrombin 1536: 22.3; hK5 inh: 33.6; Wee1 stabilizer: -0.8

What do the screens show for `CCOCCc1nnc(NC(=O)Cc2c(F)cccc2Cl)s1`?
FXIIa inh 1536: 10.7; FXIa inh: -0.7; Platelet DG rel: 1.1; thrombin 1536: -3.8; hK5 inh: 8.0; Wee1 stabilizer: -0.7

How did CC(C)(C)NC(=O)NC(=O)CSc1nnc(-c2ccccc2F)n1N do in these assays?
FXIIa inh 1536: 10.7; FXIa inh: 1.1; Platelet DG rel: -2.5; thrombin 1536: -2.3; hK5 inh: -7.4; Wee1 stabilizer: -0.4

How did CC(=O)c1cccc(NC(=O)C(C)OC(=O)CNC(=O)c2ccc(C)s2)c1 (stereo not drawn) do in these assays?
FXIIa inh 1536: 8.2; FXIa inh: 3.0; Platelet DG rel: -1.7; thrombin 1536: 2.1; hK5 inh: -2.8; Wee1 stabilizer: 9.2*

How did COc1ccc(Oc2nc(-c3cccnc3)nc3ccccc23)cc1 do in these assays?
FXIIa inh 1536: 0.9; FXIa inh: -1.2; Platelet DG rel: -8.6; thrombin 1536: -3.1; hK5 inh: 0.9; Wee1 stabilizer: -2.5

Results for Cc1nnc(NC(=O)c2ccc3c(c2)OCO3)s1 ?
FXIIa inh 1536: 8.3; FXIa inh: 1.4; Platelet DG rel: 5.3; thrombin 1536: -1.9; hK5 inh: -5.2; Wee1 stabilizer: 10.6*

What do the screens show for `Cc1cc(=O)[nH]c(-c2ccccc2OC(F)(F)F)n1`?
FXIIa inh 1536: 3.2; FXIa inh: 0.6; Platelet DG rel: -1.9; thrombin 1536: -8.0; hK5 inh: -0.7; Wee1 stabilizer: 0.3

Results for Cc1ccc(-c2nc(-c3ccccn3)no2)cc1Cl ?
FXIIa inh 1536: 10.6; FXIa inh: 1.6; Platelet DG rel: 25.6; thrombin 1536: -2.1; hK5 inh: -3.4; Wee1 stabilizer: -4.4

What do the screens show for `CC(=O)c1ccc(NC(=O)c2noc3c2CCC3)cc1`?
FXIIa inh 1536: -0.6; FXIa inh: -7.7; Platelet DG rel: 11.5; thrombin 1536: -0.5; hK5 inh: -20.8; Wee1 stabilizer: 10.0*

What do the screens show for `CCn1c(SCC(=O)N2CCCCC2)nc(O)cc1=O`?
FXIIa inh 1536: 44.2*; FXIa inh: -18.6; Platelet DG rel: 0.5; thrombin 1536: -4.8; hK5 inh: 6.8; Wee1 stabilizer: -0.7

What do the screens show for `O=C(CCN1CCCCO1)N1CCCC(Nc2cccc(F)c2)C1` (stereo not drawn)?
Platelet DG rel: 2.7

Results for Cc1nc2sccn2c(=O)c1S(=O)(=O)NC(C)c1ccccc1 (stereo not drawn) ?
Platelet DG rel: 63.4*

What do the screens show for `Cc1cc(Cl)c(S(=O)(=O)N2CCCC2)cc1OCC(N)=O`?
FXIIa inh 1536: 12.2; FXIa inh: 2.6; Platelet DG rel: 1.6; thrombin 1536: -1.6; Wee1 stabilizer: 0.0

How did COCCOc1nc2ccccc2nc1C do in these assays?
FXIIa inh 1536: 19.9; FXIa inh: 7.8; Platelet DG rel: -6.1; thrombin 1536: 3.5; hK5 inh: -22.7; Wee1 stabilizer: -2.1

How did COc1cc2c(cc1OC)C(c1ccccc1)N(C(=O)c1cccc(S(C)(=O)=O)c1)CC2 (stereo not drawn) do in these assays?
Platelet DG rel: 6.8

How did N/C(=N\OC(=O)c1ccco1)c1ccccn1 do in these assays?
FXIIa inh 1536: 9.9; FXIa inh: 1.6; Platelet DG rel: 1.5; thrombin 1536: -4.1; hK5 inh: 4.5; Wee1 stabilizer: 10.3*

Results for CC(C)(C)OC(=O)NCc1ccc(CNC(=O)c2[nH]cnc2C(=O)NCC(=O)OCc2ccccc2)cc1 ?
Platelet DG rel: 1.4

How did Oc1ccccc1/C=C/c1noc(-c2ccccc2O)n1 do in these assays?
FXIIa inh 1536: 4.2; FXIa inh: -2.4; Platelet DG rel: 10.0; thrombin 1536: -0.1; hK5 inh: -0.8; Wee1 stabilizer: 9.2*

How did CC(C)CNC(=O)c1cccc(NC(=O)CCc2ccccc2)c1 do in these assays?
FXIIa inh 1536: 6.9; FXIa inh: -2.5; Platelet DG rel: 8.8; thrombin 1536: -3.2; Wee1 stabilizer: 10.1*

Results for COc1cccc(NC(=O)c2ccc(-n3cnnn3)cc2)c1 ?
Platelet DG rel: 3.0

Results for O=C(/C=C/c1ccco1)Nc1nnc(-c2ccco2)s1 ?
FXIIa inh 1536: 0.1; FXIa inh: -5.1; Platelet DG rel: 5.0; thrombin 1536: -14.7; hK5 inh: -2.1; Wee1 stabilizer: 0.9

Results for COCCCNC(=O)/C=C1\Sc2ccccc2N(Cc2ccccc2F)C1=O ?
FXIIa inh 1536: -7.3; FXIa inh: -7.7; Platelet DG rel: 3.1; thrombin 1536: -1.3; hK5 inh: -25.7; Wee1 stabilizer: 9.7*
